Measured values reported in ChEMBL document CHEMBL4251654, “Structure-based design of human immuno- and constitutive proteasomes inhibitors” (Eur J Med Chem, 2018).

How the values were obtained:
[1] = target: T1, Proteasome Macropain subunit MB1 (Homo sapiens, UniProt P28074); experiment: Inhibition of human 20S constitutive proteasome beta-5 using Suc-LLVY-AMC as substrate incubated for 15 mins measured for 45 mins by fluorescence assay
T1 sequence (P28074 whole entry): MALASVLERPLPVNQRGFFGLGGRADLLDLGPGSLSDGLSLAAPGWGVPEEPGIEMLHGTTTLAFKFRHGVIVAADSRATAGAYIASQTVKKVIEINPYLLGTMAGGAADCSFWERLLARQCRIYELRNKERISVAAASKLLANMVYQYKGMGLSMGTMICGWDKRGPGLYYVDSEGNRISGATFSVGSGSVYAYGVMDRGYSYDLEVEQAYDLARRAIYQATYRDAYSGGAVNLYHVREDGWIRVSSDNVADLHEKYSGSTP
How it was run: (§1)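 Human 20S cCP or iCP (0.3 nM) was exposed to compound (0.001-50 μM) for 15 min in pH 8 buffer of 20 mM Tris-HCl, 10% glycerol, 0.01% SDS, 2% DMSO. Suc-LLVY-AMC at 20 μM followed. Fluorescence (ex 360/em 460 nm) was read 45 min at 37 °C versus untreated enzyme.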

[2] = target: T2, Proteasome subunit beta type-8 (Homo sapiens, UniProt P28062); experiment: Inhibition of human 20S immunoproteasome beta-5 using Suc-LLVY-AMC as substrate incubated for 15 mins measured for 45 mins by fluorescence assay; how it was run: as §1
T2 sequence (P28062 whole entry): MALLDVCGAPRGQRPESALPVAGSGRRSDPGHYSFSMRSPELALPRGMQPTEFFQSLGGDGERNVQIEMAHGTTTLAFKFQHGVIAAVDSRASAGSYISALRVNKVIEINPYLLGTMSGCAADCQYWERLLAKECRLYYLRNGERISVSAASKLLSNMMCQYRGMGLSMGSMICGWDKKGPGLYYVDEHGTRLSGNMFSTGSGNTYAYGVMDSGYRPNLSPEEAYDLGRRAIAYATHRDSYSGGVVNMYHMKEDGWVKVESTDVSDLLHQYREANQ

[3] = target: T3, Proteasome Macropain subunit MB1 (Homo sapiens) (UniProt P28074); experiment: Inhibition of human 20S constitutive proteasome beta-5 at 50 uM using Suc-LLVY-AMC as substrate incubated for 15 mins measured for 45 mins by fluorescence assay relative to control; how it was run: as §1
T3 sequence (whole entry): T1 sequence (P28074 whole entry)

[4] = target: T4, Proteasome subunit beta type-8 (Homo sapiens) (UniProt P28062); experiment: Inhibition of human 20S immunoproteasome beta-5 at 50 uM using Suc-LLVY-AMC as substrate incubated for 15 mins measured for 45 mins by fluorescence assay relative to control; how it was run: as §1
T4 sequence (whole entry): T2 sequence (P28062 whole entry)

[5] = target: T5, Proteasome subunit beta type-9 (Homo sapiens, UniProt P28065); experiment: Inhibition of human 20S immunoproteasome beta-1 using Ac-PAL-AMC as substrate incubated for 15 mins measured for 45 mins by fluorescence assay
T5 sequence (P28065 whole entry): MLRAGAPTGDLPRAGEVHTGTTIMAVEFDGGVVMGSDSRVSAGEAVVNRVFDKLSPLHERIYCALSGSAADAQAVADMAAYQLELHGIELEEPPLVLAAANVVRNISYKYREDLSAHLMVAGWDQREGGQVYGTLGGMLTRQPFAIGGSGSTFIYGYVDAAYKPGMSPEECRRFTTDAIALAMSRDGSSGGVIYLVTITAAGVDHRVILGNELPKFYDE
How it was run: (§2)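 Human 20S immunoproteasome (0.3 nM) was given 15 min with compound (0.001-50 μM) in pH 8 buffer of 20 mM Tris-HCl, 10% glycerol, 0.01% SDS, 2% DMSO. Ac-PAL-AMC at 50 μM was the substrate. Fluorescence (ex 360/em 460 nm) was followed 45 min at 37 °C relative to control.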

[6] = target: T6, Proteasome component C5 (Homo sapiens) (UniProt P20618); experiment: Inhibition of human 20S constitutive proteasome beta-1 at 50 uM using Z-LLE-betaNA as substrate incubated for 15 mins measured for 45 mins by fluorescence assay relative to control
T6 sequence (whole entry): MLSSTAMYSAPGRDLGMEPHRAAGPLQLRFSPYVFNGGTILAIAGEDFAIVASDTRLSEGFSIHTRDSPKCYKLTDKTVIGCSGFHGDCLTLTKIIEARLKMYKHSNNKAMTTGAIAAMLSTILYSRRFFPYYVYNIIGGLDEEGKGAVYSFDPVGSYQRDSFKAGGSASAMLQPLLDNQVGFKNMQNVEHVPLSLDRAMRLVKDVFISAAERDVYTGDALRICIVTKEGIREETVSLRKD
How it was run: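 Human 20S constitutive proteasome, 0.3 nM, was preincubated 15 min with compound (0.001-50 μM) in pH 8 Tris-HCl 20 mM, 10% glycerol, 0.01% SDS, 2% DMSO. Z-LLE-βNA at 50 μM was added. βNA fluorescence (ex 340/em 404 nm) was monitored 45 min at 37 °C against an untreated control.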

[7] = target: T7, Proteasome subunit beta type-9 (Homo sapiens) (UniProt P28065); experiment: Inhibition of human 20S immunoproteasome beta-1 at 50 uM using Ac-PAL-AMC as substrate incubated for 15 mins measured for 45 mins by fluorescence assay relative to control; how it was run: as §2
T7 sequence (whole entry): T5 sequence (P28065 whole entry)

[8] = target: T8, Proteasome subunit beta type-10 (Homo sapiens, UniProt P40306); experiment: Inhibition of human 20S immunoproteasome beta-2 using BocLRR-AMC as substrate incubated for 15 mins measured for 45 mins by fluorescence assay
T8 sequence (P40306 whole entry): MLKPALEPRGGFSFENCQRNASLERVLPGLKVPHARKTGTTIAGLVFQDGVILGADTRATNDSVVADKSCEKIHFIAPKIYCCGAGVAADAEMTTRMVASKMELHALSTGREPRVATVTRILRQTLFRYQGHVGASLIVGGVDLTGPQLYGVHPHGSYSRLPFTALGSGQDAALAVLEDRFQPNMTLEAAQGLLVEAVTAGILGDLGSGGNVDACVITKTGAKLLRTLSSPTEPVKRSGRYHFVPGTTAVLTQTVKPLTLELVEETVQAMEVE

[9] = target: Proteasome Macropain subunit (Homo sapiens) (UniProt P49721); experiment: Inhibition of human 20S constitutive proteasome beta-2 at 50 uM using BocLRR-AMC as substrate incubated for 15 mins measured for 45 mins by fluorescence assay relative to control
Chain of Proteasome Macropain subunit (Homo sapiens) (P49721 whole entry): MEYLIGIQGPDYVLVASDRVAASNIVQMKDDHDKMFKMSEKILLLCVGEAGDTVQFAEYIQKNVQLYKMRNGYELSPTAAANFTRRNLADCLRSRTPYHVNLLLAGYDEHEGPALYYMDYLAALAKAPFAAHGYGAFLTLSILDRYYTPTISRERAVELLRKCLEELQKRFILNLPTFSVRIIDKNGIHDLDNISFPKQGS
How it was run: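 Purified human 20S proteasome (cCP or iCP), 0.3 nM, preincubated 15 min with compound (0.001-50 μM) in pH 8 buffer of 20 mM Tris-HCl, 10% glycerol, 0.005% Triton X-100, 2% DMSO. Then Boc-LRR-AMC at 50 μM was added. AMC fluorescence (ex 360/em 460 nm) was followed 45 min at 37 °C. Activity is relative to an untreated control.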

[10] = target: T9, Proteasome subunit beta type-10 (Homo sapiens) (UniProt P40306); experiment: Inhibition of human 20S immunoproteasome beta-2 at 50 uM using BocLRR-AMC as substrate incubated for 15 mins measured for 45 mins by fluorescence assay relative to control
T9 sequence (whole entry): T8 sequence (P40306 whole entry)

Huh-7 = experiment: Cytotoxicity against human HuH7 cells assessed as reduction in cell viability after 48 hrs by Hoechst 33342 staining based HCS assay; format: functional; conditions: huh-7
How it was run: (§3)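 Cells were grown at 37 °C, 5% CO2 in medium with 10% FBS, 1% penicillin-streptomycin, 2 mM glutamine: DMEM for HuH7, MDA-MB-231 and fibroblasts, EMEM for Caco2, McCoy's for HCT116, RPMI for PC3 and NCI-H727. 4000 cells/well were seeded and dosed 24 h later at 0.1-25 μM final, from DMSO stocks. After 48 h they were fixed in ethanol/acetic acid and Hoechst-stained nuclei were counted by imaging. Survival is relative to DMSO. EC50 came from dose-response curves.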

Caco-2 = experiment: Cytotoxicity against human Caco2 cells assessed as reduction in cell viability after 48 hrs by Hoechst 33342 staining based HCS assay; format: functional; how it was run: as §3
MDA-MB-231 = experiment: Cytotoxicity against human MDA-MB-231 cells assessed as reduction in cell viability after 48 hrs by Hoechst 33342 staining based HCS assay; format: functional; how it was run: as §3
HCT-116 = experiment: Cytotoxicity against human HCT116 cells assessed as reduction in cell viability after 48 hrs by Hoechst 33342 staining based HCS assay; format: functional; how it was run: as §3
PC-3 = experiment: Cytotoxicity against human PC3 cells assessed as reduction in cell viability after 48 hrs by Hoechst 33342 staining based HCS assay; format: functional; how it was run: as §3
NCI-H727 = experiment: Cytotoxicity against human NCI-H727 cells assessed as reduction in cell viability after 48 hrs by Hoechst 33342 staining based HCS assay; format: functional; how it was run: as §3
MCF7 = experiment: Cytotoxicity against human MCF7 cells assessed as reduction in cell viability after 48 hrs by Hoechst 33342 staining based HCS assay; format: functional
Fibroblast = experiment: Cytotoxicity against human fibroblasts assessed as reduction in cell viability at 25 uM after 48 hrs by Hoechst 33342 staining based HCS assay
[11] = Homo sapiens, MDA-MB-231, 48 h, read-out: EC50
[12] = Homo sapiens, HCT-116, 48 h, read-out: EC50
[13] = Homo sapiens, PC-3, 48 h, read-out: EC50
[14] = Homo sapiens, MCF7, 48 h, read-out: EC50
[15] = Homo sapiens, Caco-2, 48 h, read-out: EC50

Structure (SMILES) | IC50 [1] [nM] | IC50 [2] [nM] | inhibition [3] [%] | inhibition [4] [%] | IC50 [5] [µM] | inhibition [6] [%] | inhibition [7] [%] | IC50 [8] [µM] | inhibition [9] [%] | inhibition [10] [%] | EC50 (Huh-7) | EC50 (Caco-2; caco-2) | EC50 (MDA-MB-231; [11]) [µM] | EC50 (HCT-116; [12]) [µM] | EC50 (PC-3; [13]) [µM] | EC50 (NCI-H727; nci-h727) | EC50 (MCF7; [14]) [µM] | Activity (Fibroblast) | EC50 (Caco-2; [15]) [µM] | EC50 (MDA-MB-231; mda-mb-231) | other results
C[C@H](NC(=O)c1ccc(OCc2ccccc2)cc1)C(=O)N[C@@H](C[C@]1(O)C(=O)Nc2ccccc21)C(=O)NCc1ccccc1 | 113 | 170 | > 85 | > 85 | 52 | > 85 | > 85 | 28.3 | > 85 | > 85 | Not Active | Not Active | 23 | 10 | 24 | Not Active | 21 | Non-Toxic |  |  | 
C[C@@H](O)[C@@H](NC(=O)c1ccc(OCc2ccccc2)cc1)C(=O)N[C@@H](C[C@]1(O)C(=O)Nc2ccccc21)C(=O)NCc1ccccc1 | 7.1 | 10.2 | > 85 | > 85 | 23.8 | > 85 | > 85 | 6.6 | > 85 | > 85 | Not Active |  | 0.7 | 0.2 | 0.4 |  | 0.7 | Non-Toxic | 5 |  | EC50 (NCI-H727; Homo sapiens, NCI-H727, 48 h, read-out: EC50): 2000 nM
CC(C)(C)OC(=O)N[C@@H](Cc1ccc(OCc2ccccc2)cc1)C(=O)N[C@@H](CC(N)=O)C(=O)N[C@@H](C[C@]1(O)C(=O)Nc2ccccc21)C(=O)NCc1ccccc1 | 1480 | 1600 | > 85 | > 85 | 16.1 | > 85 | > 85 |  |  |  | Not Active | Not Active |  |  |  | Not Active |  | Non-Toxic |  | Not Active | EC50 (HCT-116; hct-116): Not Active; EC50 (PC-3; pc-3): Not Active; EC50 (MCF7; mcf7): Not Active
C[C@H](O)[C@@H](NC(=O)[C@H](Cc1ccc(OCc2ccccc2)cc1)NC(=O)OC(C)(C)C)C(=O)N[C@@H](C[C@]1(O)C(=O)Nc2ccccc21)C(=O)NCc1ccccc1 | 125 | 200 | > 85 | > 85 | 8.8 | > 85 | > 85 | 5.8 | > 85 | > 85 | Not Active |  | 9 | 9 | 10 | Not Active | 9 | Non-Toxic | 32 |  | 
C[C@H](NC(=O)[C@H](Cc1ccc(OCc2ccccc2)cc1)NC(=O)OC(C)(C)C)C(=O)N[C@@H](C[C@]1(O)C(=O)Nc2ccccc21)C(=O)NCc1ccccc1 |  |  |  |  |  |  |  |  |  |  | Not Active | Not Active |  | 32 |  | Not Active | 26 | Non-Toxic |  | Not Active | EC50 (PC-3; pc-3): Not Active
